Results from different studies.
Protocols differ between the studies behind these lines.
Target: Interleukin-1 receptor-associated kinase 1 (IRAK1, Homo sapiens, UniProt P51617)

Structure (SMILES) | assay | setting | remaining binding [%]
N#CC1(c2ccccn2)CCN(Cc2cc(C(=O)N3CCCC3)c(=O)n3ccccc23)CC1 | cell-free assay, competition with immobilised ligand | 1 µM | 100
O=C(NCC1CCOCC1)c1n[nH]cc1NC(=O)c1c(F)cccc1F | binding, competition with immobilised ligand | 1 µM | 98
CCS(=O)(=O)c1cc2cc(C[C@](O)(CC(C)(C)c3ccc(F)cc3C(N)=O)C(F)(F)F)[nH]c2cn1 | cell-free assay, competition with immobilised ligand | 1 µM | 99
FC(F)(F)Oc1cccc(-c2cnc3ccc(-c4ccncc4)nn23)c1 | cell-free assay, competition with immobilised ligand | 5 µM | 10
Cc1c(NC(=O)c2cc(C(N)=O)nc3cc(F)ccc23)c(C(F)(F)F)nn1Cc1ccc(C(C)(C)C)cc1 | cell-free assay, competition with immobilised ligand | 1 µM | 100
Cc1cnc(Nc2ccc(C(=O)N3CCC(N4CCCC4)CC3)cc2)nc1-c1cc2ccccc2s1 | binding, competition with immobilised ligand | 1 µM | 0
Cc1cnn2ncc(-c3ccnc(N(C)C)n3)c2c1 | binding | 1 µM | 100
O=S(=O)(NC1CCC(c2cc(F)ccc2F)(S(=O)(=O)c2ccc(Cl)cc2)CC1)C(F)(F)F (stereo not drawn) | cell-free assay, competition with immobilised ligand | 1 µM | 93
CN(C)c1ncc(F)c(-c2cnn3ncccc23)n1 | binding | 1 µM | 66
O=C(c1ccc(Nc2ncc(Cl)c(-c3cc4ccccc4s3)n2)cc1)N1CCC(N2CCCC2)CC1 | binding, competition with immobilised ligand | 1 µM | 0
CN(CCCC(F)(F)F)c1nccc(-c2cnn3ncccc23)n1 | binding | 1 µM | 100
C=CC(=O)N1CCC(C(=O)NCC(=O)N2CCN(c3nc(-c4cnc(N)nc4C(F)F)nc(N4CCOCC4)n3)CC2)CC1 | binding, competition with immobilised ligand | 1 µM | 100
Cc1nccc(COC(=O)N2C[C@@H]3[C@@H](CNC(=O)c4ccc5[nH]nnc5c4)[C@@H]3C2)n1 | cell-free assay, competition with immobilised ligand | 1 µM | 81
N[C@H]1CCN(c2nccc(-c3cnn4ncccc34)n2)C1 | binding | 1 µM | 90
COc1ncc2cc3ccccc3nc2c1C#N | cell-free assay, competition with immobilised ligand | 5 µM | 92
COc1cnc(Nc2cccc(S(N)(=O)=O)c2)nc1N1CCN(c2ccccc2)CC1 | binding, competition with immobilised ligand | 1 µM | 68
c1cnn2ncc(-c3ccnc(N4CCC45COC5)n3)c2c1 | binding | 1 µM | 76
O=C(NCCCN1CCOCC1)c1ccc(Nc2nccc(-c3cc4ccccc4s3)n2)cc1 | binding, competition with immobilised ligand | 1 µM | 3.3
CNC(=O)[C@@H]1CC[C@@H](n2c(-c3ccc4cnccc4c3)nc3ccc(C(=O)NCc4cccc(C(N)=O)c4)cc32)C1 | binding, competition with immobilised ligand | 1 µM | 100
COc1ccc2cc(OCC3(C(=O)O)CN(C(=O)c4ccc(F)cc4)C3)ccc2c1 | cell-free assay, competition with immobilised ligand | 1 µM | 100
C[C@H]1CCN(c2nccc(-c3cnn4ncccc34)n2)C1 | binding | 1 µM | 100
